The results in this text go back to ChEMBL document CHEMBL1144751, “Synthesis of caged 2,3,3a,7a-tetrahydro-3,6-methanobenzofuran-7(6H)-ones: Evaluating the minimum structure for apoptosis induction by gambogic acid” (Bioorg Med Chem, 2008).

In test [1] the test system is SNU-398. Briefly: Induction of apoptosis in human SNU398 cells assessed as caspase 3 activation after 24 hrs. It counts as functional, cell-based. Particulars: SNU-398, 24 h. In short, it runs like this: (§1)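 Cell-based caspase-3 activation HTS assay. After compound exposure, the fluorogenic caspase-3 substrate N-(Ac-DEVD)-N-ethoxycarbonyl-R110 in caspase buffer was added and incubated 2 h at 37 °C. Fluorescence was read as RFU. Activation is the ratio of net RFU for treated samples to that of control samples. Values are means ± SEM of three or more experiments.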

Test [2] deals with HCT-116. As to the kind of experiment: Growth inhibition of human HCT116 cells after 48 hrs by CellTiter-Glo assay. It counts as functional. Particulars: HCT-116, 48 h. In short, it runs like this:
(§2)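 T47D, HCT116 and SNU398 cells from ATCC, run in 96-well format. Cells were exposed continuously to test compound for 48 h, then given CellTiter-Glo reagent, mixed by agitation, held 10–15 min at room temperature and read by luminescence. GI50 is the concentration giving 50% inhibition relative to untreated control cells. Values are means ± SEM of three experiments.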
(In general: ATP-based viability assays read luminescence as a measure of living cells.)

The subject of test [3] is SNU-398. Briefly: Growth inhibition of human SNU398 cells after 48 hrs by CellTiter-Glo assay. Type of test: functional. The note with it: SNU-398, 48 h. The method in brief: as §2
In test [4] the test system is T47D. As to the kind of experiment: Growth inhibition of human T47D cells after 48 hrs by CellTiter-Glo assay. Type of test: functional. In short, it runs like this:
as §2

Test [5] has as its system T47D. Briefly: Induction of apoptosis in human T47D cells assessed as caspase 3 activation after 24 hrs. It counts as functional, cell-based. The method in brief: as §1
Test [6] deals with HCT-116. Briefly: Induction of apoptosis in human HCT116 cells assessed as caspase 3 activation after 24 hrs. Type of test: functional, cell-based. Particulars: HCT-116, 24 h. In short, it runs like this:
as §1

pEC50: −log10 of the molar value.

One may read the pEC50 as the negative decadic logarithm of the EC50, by convention in mol/L. As usually defined, the GI50 is the concentration that inhibits growth by half.

As for `CC(C)=CC[C@]12OC(C)(C)C3C[C@@]4(OC(c5ccccc5)=CC(=O)C4=C[C@@H]31)C2=O`, the pEC50 in test [1] was 5.60; in test [5] it was 5.32; in test [6] it was 5.44. The GI50 stood at 0.9 µM in test [2], 1.2 µM in test [3] and 1 µM in test [4].

`C=CC[C@@]12C=C(C(=O)c3ccccc3)[C@]3(CC=C)C(CO[C@@]3(CC=C)C1=O)C2`: the negative-log EC50 (pEC50) in test [1], in test [5] and in test [6] was less than 4.70 in each case. Further, the GI50 in test [2], in test [3] and in test [4] was greater than 20 µM in each case.

Take `C=CC[C@@]12OCC3C[C@H](CC4C(=O)c5ccccc5O[C@@]341)C2=O` (stereo partly drawn): the pEC50 in test [1], in test [5] and in test [6] was less than 4.70 in each case. In addition, the GI50 in test [2], in test [3] and in test [4] was greater than 20 µM in each case.

Take `C=CC[C@@]12CC3CO[C@](CC=C)(C1=O)[C@@]3(CC=C)C=C2C(=O)c1ccccc1`: the pEC50 in test [1], in test [5] and in test [6] was less than 4.70 throughout.

For `C=CC[C@]12OCC3C[C@@]4(Oc5ccccc5C(=O)C4=C[C@@H]31)C2=O`, the results for the pEC50 in test [1], in test [5] and in test [6] were 5.29, 5.23 and less than 4.70, respectively. Also, the GI50 in test [2] amounted to 1.5 µM; in test [3], 1.5 µM; in test [4], 1.4 µM.

As to `CC(C)=CCC[C@]1(C)C=Cc2c(O)c3c(c(CC=C(C)C)c2O1)O[C@]12C(C[C@H]4CC1C(C)(C)O[C@@]2(C/C=C(\C)C(=O)O)C4=O)C3=O` (stereo partly drawn), the negative logarithm of the EC50 (pEC50) in test [1], in test [5] and in test [6] was less than 4.70 in each case. Also, the GI50 in test [2], in test [3] and in test [4] was greater than 20 µM in each case.

With `CC(C)=CC[C@@]12OC(C)(C)C3C[C@H](C=C4C(=O)C=C(c5ccccc5)O[C@]431)C2=O`, the values for the pEC50 in test [1], in test [5] and in test [6] were 5.59, 5.29 and 5.27, respectively. Also, the GI50 was determined as 1.1 µM in test [2], 1.2 µM in test [3] and 1.4 µM in test [4].

Regarding `C=CC[C@@]12OCC3C[C@H](C=C4C(=O)c5ccccc5O[C@]431)C2=O`, the pEC50 was 5.24 in test [1], less than 4.70 in test [5] and 5.15 in test [6]. Besides, the GI50 in test [2] stood at 1.6 µM; in test [3] it was 1.9 µM; in test [4], 1.6 µM.

As for `CC(C)=CC[C@]12OC(C)(C)C3C[C@@]4(Oc5ccccc5C(=O)C4=C[C@@H]31)C2=O`, the figures for the pEC50 in test [1], in test [5] and in test [6] were 5.82, 5.57 and 5.72, respectively. In addition, the GI50 in test [2] was determined as 0.2 µM; in test [3] it was 0.3 µM; in test [4], 0.3 µM.

In the case of `CC(C)=CC[C@@]12OC(C)(C)C3C[C@H](C=C4C(=O)c5ccccc5O[C@]431)C2=O`, the figures for the pEC50 in test [1], in test [5] and in test [6] were 6.05, 5.52 and 5.64, respectively. The GI50 in test [2], in test [3] and in test [4] was 0.2 µM in each case.

With `CC(C)=CCC[C@]1(C)C=Cc2c(O)c3c(c(CC=C(C)C)c2O1)O[C@]12C(=C[C@@H]4C[C@H]1C(C)(C)O[C@@]2(C/C=C(/C)C(=O)O)C4=O)C3=O` [GAMBOGIC ACID], the negative logarithm of the EC50 (pEC50) in test [1], in test [5] and in test [6] was 6.15 throughout. Moreover, the GI50 came to 0.1 µM in test [2], 0.2 µM in test [3] and 0.2 µM in test [4].
